In ChEMBL document CHEMBL1811908, “Design of HIV-1 integrase inhibitors targeting the catalytic domain as well as its interaction with LEDGF/p75: a scaffold hopping approach using salicylate and catechol groups” (Bioorg Med Chem, 2011):

What was measured:
[1] = target: T1, Human immunodeficiency virus type 1 integrase (Human immunodeficiency virus 1, UniProt Q7ZJM1); test: Inhibition of wild-type HIV1 integrase 3'-processing activity using [32P]-5'-end-labeled 5'-GTGTGGAAAATCTCTAGCAGT-3' as substrate after 1 hr
T1 sequence (Q7ZJM1 whole entry): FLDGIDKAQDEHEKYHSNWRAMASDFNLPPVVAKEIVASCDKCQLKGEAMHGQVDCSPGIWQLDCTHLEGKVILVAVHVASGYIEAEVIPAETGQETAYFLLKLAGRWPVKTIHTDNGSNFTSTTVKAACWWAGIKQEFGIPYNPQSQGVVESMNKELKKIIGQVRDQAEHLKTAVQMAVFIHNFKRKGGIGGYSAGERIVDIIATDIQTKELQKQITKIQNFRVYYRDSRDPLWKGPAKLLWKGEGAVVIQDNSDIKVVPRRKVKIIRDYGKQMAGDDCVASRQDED

[2] = target: T1, Human immunodeficiency virus type 1 integrase; test: Inhibition of wild-type HIV1 integrase strand transfer activity using [32P]-5'-end-labeled 5'-GTGTGGAAAATCTCTAGCAGT-3' as substrate after 1 hr
NCI-H630 = test: (§1) Cytotoxicity against human NCI-H630 cells after 72 hrs by MTT assay; type: cell-based; conditions: nci-h630, 72 h
In short: (§2)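 H630 colon cancer cells seeded, attached overnight, then continuously exposed to compound (DMSO stocks) for 72 h. MTT added to 0.5 mg/mL final, 4 h at 37°C; supernatant removed, DMSO added, absorbance read at 570 nm. IC50 taken from plot of log concentration versus percentage of cells killed.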

[3] = Inhibition of HIV1 His6-tagged integrase-LEDGF/p75 interaction after 30 mins by AlphaScreen assay
In short: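 His6-tagged IN (300 nM final) preincubated with compound (0.1–100 μM) 30 min at 4°C in 25 mM Tris-HCl pH 7.4, 150 mM NaCl, 1 mM MgCl2, 0.01% Tween-20, 0.1% BSA; 100 nM Flag-LEDGF/p75 added, 1 h at 4°C. Ni-chelate acceptor and anti-Flag donor beads (20 μg/ml each) added, 1 h at 30°C; AlphaScreen emission read.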

[4] = as §1; type: cell-based; conditions: NCI-H630 cells
In short: as §2

| Structure (SMILES) | IC50 [1] [µM] | IC50 [2] [µM] | CC50 (NCI-H630) [µM] | IC50 [3] [µM] | CC50 at 72 h [4] [µM] |
| --- | --- | --- | --- | --- | --- |
| O=C(NCC1CCCCC1)c1cccc(O)c1O | > 100 | 18 | 21 | > 100 | – |
| O=C(O)c1cccc(OCc2ccccc2)c1O | > 100 | > 100 | – | – | > 40 |
| CC(C)(C)NS(=O)(=O)c1cc(O)c(O)c(C(=O)NCc2ccc(F)cc2)c1 | 70 | 8 | – | 100 | > 10 |
| O=C(NCc1ccco1)c1cc(S(=O)(=O)N2CCCCC2)cc(O)c1O | > 100 | 13 | 33 | > 100 | – |
| CNC(=O)c1cc(F)ccc1CNC(=O)c1cccc(O)c1O | > 100 | 100 | – | > 100 | > 40 |
| O=C(NCc1cccs1)c1cccc(O)c1O | 83 | 12 | – | 95 | > 40 |
| O=C(NCc1ccc(F)cc1)c1cccc(OCc2ccccc2)c1O | > 333 | 111 | – | – | > 40 |
| CNC(=O)Cc1ccccc1CNC(=O)c1cccc(O)c1O | > 100 | 56 | – | > 100 | > 40 |
| O=C(NO)c1cc(OCc2ccc(F)cc2)ccc1O | > 100 | 85 | – | – | – |
| O=C(O)c1ccc(OCc2ccc(F)cc2)cc1O | > 100 | > 100 | – | – | > 40 |
| O=C(NC1CCCCC1)c1cccc(O)c1O | > 100 | > 100 | – | > 100 | > 40 |
| COc1cc(S(=O)(=O)N2CCCCC2)cc(C(=O)NCc2ccco2)c1O | > 100 | > 100 | – | 13 | > 25 |
| O=C(NCc1ccc(F)c(F)c1)c1cccc(O)c1O | > 100 | 23 | – | 56 | > 40 |
| O=C(NO)c1cccc(OCc2ccc(F)cc2)c1O | > 100 | > 100 | – | – | – |
| O=C(NCc1ccc(F)cc1)c1cccc(O)c1O | 100 | 35 | – | > 100 | > 40 |
| Nc1cccc(C(=O)NCc2ccco2)c1O | > 100 | > 100 | – | 51 | > 25 |
| O=C(O)c1cccc(OCc2ccc(F)cc2)c1O | > 100 | > 100 | – | – | > 40 |
| O=C(O)c1cccc(OCc2ccc3ccccc3c2)c1O | > 100 | 140 | – | – | > 40 |
| O=C(O)c1ccc(OCc2ccccc2)cc1O | > 100 | > 100 | – | – | > 40 |
| O=C(NCC1CCCCC1)c1cc(S(=O)(=O)N2CCCCC2)cc(O)c1O | 53 | 19 | – | 8 | > 40 |
| O=C(NC1CCNCC1)c1cccc(O)c1O | > 100 | > 100 | – | > 100 | > 10 |

| Structure (SMILES) | IC50 [1] [µM] | IC50 [2] [µM] | CC50 (NCI-H630) [µM] | IC50 [3] [µM] | CC50 at 72 h [4] [µM] |
| --- | --- | --- | --- | --- | --- |
| CS(=O)(=O)Nc1cc(O)c(O)c(C(=O)NCc2ccc(F)cc2)c1 | > 100 | 34 | – | 100 | – |
| CN(C)Cc1ccc(C(=O)NCc2ccc(F)cc2)c(O)c1O | > 100 | 20 | – | > 50 | > 10 |
| O=C(Nc1ccc2[nH]ccc2c1)c1cccc(O)c1O | > 100 | 58 | – | 88 | > 40 |
| O=C(NCc1cccc2ccccc12)c1cccc(O)c1O | > 100 | 26 | 21 | 34 | – |
| O=C(NO)c1ccc(OCc2ccc(F)cc2)cc1O | > 100 | 100 | – | – | – |
| O=C(O)c1c(O)cccc1OCc1ccc(F)cc1 | > 100 | > 100 | – | – | > 40 |
| CC(=O)Nc1cc(O)c(O)c(C(=O)NCc2ccc(F)cc2)c1 | 55 | 14 | – | > 100 | < 10 |
| O=C(NCc1ccc(C(F)(F)F)cc1)c1cc(S(=O)(=O)N2CCCCC2)cc(O)c1O | 89 | 11 | 31 | > 100 | – |
| O=C(NCc1ccco1)c1cccc(O)c1O | 90 | 15 | – | 89 | > 40 |
| O=C(NCCc1c[nH]c2ccccc12)c1cccc(O)c1O | 100 | 100 | 15 | 63 | – |
| O=C(O)c1cc(OCc2ccc(F)cc2)ccc1O | > 100 | > 100 | – | – | > 40 |
| O=C(NCc1ccc2[nH]ccc2c1)c1cccc(O)c1O | – | – | – | 45 | > 40 |
| O=C(O)c1cc(OCc2ccccc2)ccc1O | > 100 | > 100 | – | – | > 40 |
| CNS(=O)(=O)c1cc(O)c(O)c(C(=O)NCc2ccc(F)cc2)c1 | > 100 | 44 | – | > 100 | > 40 |
| O=C(NO)c1c(O)cccc1OCc1ccc(F)cc1 | > 100 | 97 | – | – | – |
| CN(C)Cc1ccc(C(=O)NCc2ccco2)c(O)c1O | > 100 | 39 | 7 | > 50 | – |
| O=C(NCc1ccc(F)cc1)c1cc(S(=O)(=O)N2CCCCC2)cc(O)c1O | 200 | 5 | 13 | – | – |
| O=C(NCc1cccs1)c1cc(S(=O)(=O)N2CCCCC2)cc(O)c1O | > 100 | 44 | – | > 50 | > 40 |
| O=C(NCc1ccc(-c2cccs2)cc1)c1cccc(O)c1O | > 100 | 21 | 15 | > 100 | – |
| N#Cc1cc(O)c(O)c(C(=O)NCc2ccc(F)cc2)c1 | 75 | 22 | – | – | > 10 |
| O=C(O)c1c(O)cccc1OCc1ccc2ccccc2c1 | > 100 | 186 | – | – | > 40 |
